In ChEMBL document CHEMBL1127085, “Derivatives of 2-(dipropylamino)tetralin: effect of the C8-substituent on the interaction with 5-HT1A receptors” (J Med Chem, 1993):

How the values were obtained:
Rattus norvegicus [1] = species on record: Rattus norvegicus; assay: Dopamine (DA) turnover in rat corpus striatum (p<0.01); assay type: functional
In short: (§1)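 Rats given compound sc in 0.9% NaCl (screening dose typically 32 µmol/kg); decapitated about 30 min after dosing. Hippocampus and corpus striatum dissected and frozen. Perchloric acid homogenates analysed by HPLC with electrochemical detection. Turnover taken as 5-HIAA/5-HT or DOPAC/DA, expressed as percent of saline control. Means ± SEM; n = 5-7 controls, 4-6 treated. ANOVA with Tukey test.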

[2] = biological target: T1, 5-hydroxytryptamine receptor 1A (Rattus norvegicus) (UniProt P19327); assay: Number of rats displaying the 5-HT syndrome or leaving the cage out of the number of rats tested; assay type: functional
T1 sequence (whole entry): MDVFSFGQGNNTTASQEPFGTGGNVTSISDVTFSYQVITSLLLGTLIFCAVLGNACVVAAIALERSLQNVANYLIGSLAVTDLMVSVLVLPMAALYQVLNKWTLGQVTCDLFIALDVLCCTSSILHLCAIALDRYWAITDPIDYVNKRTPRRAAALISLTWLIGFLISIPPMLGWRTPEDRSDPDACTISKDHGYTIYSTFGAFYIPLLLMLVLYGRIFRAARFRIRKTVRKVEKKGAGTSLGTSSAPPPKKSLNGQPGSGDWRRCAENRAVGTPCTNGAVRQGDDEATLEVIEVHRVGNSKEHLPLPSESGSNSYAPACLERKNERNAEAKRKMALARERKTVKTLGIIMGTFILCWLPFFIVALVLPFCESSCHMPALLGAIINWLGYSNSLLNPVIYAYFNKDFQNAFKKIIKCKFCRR

[3] = biological target: T1, 5-hydroxytryptamine receptor 1A (Rattus norvegicus); assay: Induction of clear-cut 5-HT motor syndrome in normal rats at the dose of 32 micro mol/kg; assay type: functional
[4] = biological target: T1, 5-hydroxytryptamine receptor 1A (Rattus norvegicus); assay: Induction of clear-cut 5-HT motor syndrome in reserpine (5 mg/kg, sc) pretreated rats at the dose of 32 micro mol/kg; assay type: functional, organism-based
[5] = biological target: T1, 5-hydroxytryptamine receptor 1A (Rattus norvegicus); assay: 5-HT (serotonin) turnover in rat hippocampus; assay type: functional, tissue-based; in short: as §1
Rattus norvegicus [6] = assay: Change in body temperature of rats upon administration after 30 minutes (p<0.01); assay type: functional
In short: (§2)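 Colonic temperature taken with an electrical thermometer probe 3.5 cm deep, before and 30 min after sc injection in saline. Change reported in °C as mean ± SEM; animal numbers as in the cage-leaving test. ANOVA with Tukey test.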

Rattus norvegicus [7] = assay: Induction of clear-cut 5-HT motor syndrome in normal rats at the dose of 30 micro mol/kg; assay type: functional
[8] = biological target: T1, 5-hydroxytryptamine receptor 1A (Rattus norvegicus); assay: 5-HT (serotonin) turnover in rat hippocampus (p<0.01); assay type: functional, tissue-based
In short: (§3)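 Rats dosed sc (screening dose typically 32 µmol/kg, in 0.9% NaCl, 2 mL/kg); decapitated 5-10 min after the 30-min rating, […]. Hippocampus dissected and frozen. 5-HIAA/5-HT ratio measured by HPLC with electrochemical detection (+0.85 V) after perchloric acid homogenisation. Reported as percent of saline control, mean ± SEM, n = 4-6 per group; ANOVA with Tukey test.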

Rattus norvegicus [9] = species on record: Rattus norvegicus; assay: Dopamine (DA) turnover in rat corpus striatum (p<0.05); assay type: functional; in short: as §1
Rattus norvegicus [10] = assay: Induction of clear-cut 5-HT motor syndrome in normal rats at the dose of 10 uM/Kg; assay type: functional
[11] = biological target: T2, Dopamine receptor (Rattus norvegicus) (UniProt P25115+P19020+P30729+P18901+P61169); assay: Dopamine (DA) turnover in rat corpus striatum; assay type: functional, tissue-based; in short: as §1
Rattus norvegicus [12] = assay: Change in body temperature of rats upon administration after 30 minutes; assay type: functional; in short: as §2
Rattus norvegicus [13] = assay: Induction of clear-cut 5-HT motor syndrome in reserpine (5 mg/Kg, sc) pretreated rats at the dose of 10 uM/Kg; assay type: functional
[14] = biological target: T1, 5-hydroxytryptamine receptor 1A (Rattus norvegicus); assay: Antagonistic effect on 5-HT syndrome or behavior of rat induced by (R)-1 at the dose of 32 and 1.0 umol/kg of compound (R)-1; assay type: functional
In short: (§4)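 Compound (32 µmol/kg sc) or saline injected 10 min before (R)-8-OH-DPAT (1.0 µmol/kg sc). Flat body posture, forepaw treading and hindlimb abduction scored during 30 min of observation. Results as number of rats showing the behaviour out of number tested; Fisher's exact probability test.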

Rattus norvegicus [15] = assay: Induction of clear-cut 5-HT motor syndrome in normal rats at the dose of 32 umol/kg; assay type: functional
Rattus norvegicus [16] = assay: Antagonistic effect on body temperature of rat induced by (R)-1 at the dose of 32 and 1 umol/kg of compound (R)-1; assay type: functional
In short: (§5)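 Compound (32 µmol/kg sc) or saline injected 10 min before (R)-8-OH-DPAT (1.0 µmol/kg sc). Colonic temperature taken before injection and 30 min later; result is the change from the preinjection value. One-way ANOVA with Tukey HSD test.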

[17] = biological target: T3, 5-hydroxytryptamine receptor 1A (Rattus norvegicus, UniProt P19327); assay: Binding affinity of 5-hydroxytryptamine 1A receptor using [3H]-8-OH-DPAT as radioligand.
T3 sequence (P19327 whole entry): T1 sequence (whole entry)
In short: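 Membranes from cortex and hippocampus of male Sprague-Dawley rats, pooled from at least six rats, preincubated with 10 µM pargyline. Assay used 2 nM [3H]-8-OH-DPAT, test compound at 1-300 nM and 5 mg/mL tissue in 50 mM Tris-HCl with 4.0 mM CaCl2 and 5.7 mM ascorbate, pH 7.5. Incubated 10 min at 37 °C, filtered on GF/B, scintillation counted.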

Rattus norvegicus [18] = species on record: Rattus norvegicus; assay: 5-HT (serotonin) turnover in rat hippocampus (0.05); assay type: functional; in short: as §1
Rattus norvegicus [19] = assay: Antagonistic effect on 5-HT syndrome or behavior of rat induced by (R)-8-hydroxy-DPAT at the dose of 32 and 1.0 umol/kg; assay type: functional; in short: as §4
Rattus norvegicus [20] = assay: Antagonistic effect on 5-HT syndrome or behavior of rat at the dose of 32 umol/kg with saline; assay type: functional; in short: as §4
Rattus norvegicus [21] = assay: Antagonistic effect on body temperature of rat induced by (R)-1 at the dose of 32 umol/kg with saline; assay type: functional; in short: as §5
Rattus norvegicus [22] = assay: Antagonistic effect on body temperature of rat induced by (R)-1 at the dose of 32 and 1.0 umol/kg of compound (R)-1; assay type: functional; in short: as §5
[23] = biological target: T1, 5-hydroxytryptamine receptor 1A (Rattus norvegicus); assay: Effect of 5-HT accumulation in rat hippocampus at the dose of 32 umol/kg (p<0.01); assay type: functional, tissue-based
In short: (§6)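 Test compound given sc in 0.9% NaCl. NSD 1015 (287 µmol/kg sc) given 30 min later to inhibit aromatic L-amino acid decarboxylase; rats decapitated after a further 30 min. Hippocampus and striatum stored at -40 °C for up to 1 week. Perchloric acid homogenates with α-methyl-5-hydroxytryptophan internal standard; 5-HTP and DOPA measured by HPLC-EC. Percent of control, means ± SEM; ANOVA with Tukey test.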

Rattus norvegicus [24] = species on record: Rattus norvegicus; assay: 5-HT (serotonin) turnover in rat hippocampus (p<.005); assay type: functional; in short: as §1
[25] = biological target: T2, Dopamine receptor (Rattus norvegicus); assay: Effect of accumulation of DOPA in rat striatum at the dose of 32 umol/kg; assay type: functional, tissue-based; in short: as §6
Rattus norvegicus [26] = assay: Induction of clear-cut 5-HT motor syndrome in normal rats at the dose of 1 uM/Kg; assay type: functional
Rattus norvegicus [27] = assay: Induction of clear-cut 5-HT motor syndrome in reserpine (5 mg/Kg, sc) pretreated rats at the dose of 1 uM/Kg; assay type: functional
[28] = biological target: T1, 5-hydroxytryptamine receptor 1A (Rattus norvegicus); assay: Induction of clear-cut 5-HT motor syndrome in reserpine (5 mg/Kg, sc) pretreated rats at the dose of 32 uM/Kg; assay type: functional, organism-based
Rattus norvegicus [29] = assay: Induction of clear-cut 5-HT motor syndrome in normal rats at the dose of 32 uM/Kg; assay type: functional
Rattus norvegicus [30] = assay: Effect of DOPA accumulation in rat striatum at the dose of 32 umol/kg (p<0.1); assay type: functional; in short: as §6
Rattus norvegicus [31] = assay: Induction of clear-cut 5-HT motor syndrome in reserpine (5 mg/kg, sc) pretreated rats at the dose of 10 micro mol/kg; assay type: functional
Rattus norvegicus [32] = assay: Effect of DOPA accumulation in rat striatum at the dose of 32 umol/kg; assay type: functional; in short: as §6
Rattus norvegicus [33] = assay: Induction of clear-cut 5-HT motor syndrome in normal rats at the dose of 10 micro mol/kg; assay type: functional
Rattus norvegicus [34] = assay: Effect of DOPA accumulation in rat striatum at the dose of 0.32 umol/kg (p<0.01); assay type: functional; in short: as §6
Rattus norvegicus [35] = assay: Effect of accumulation of DOPA in rat striatum at the dose of 0.32 umol/kg (p<0.01); assay type: functional; in short: as §6
[36] = biological target: T1, 5-hydroxytryptamine receptor 1A (Rattus norvegicus); assay: 5-HT (serotonin) turnover in rat hippocampus (p<0.05); assay type: functional, tissue-based; in short: as §3
Rattus norvegicus [37] = assay: Ability produce 5-HT motor syndrome in reserpine (5 mg/kg, sc) pretreated rats at the dose of 3.2 micro mol/kg; assay type: functional

CCCN(CCC)[C@H]1CCc2ccccc2C1
Turnover (Rattus norvegicus [1]): 62
No. of rats [2]: 5
Behavioral effect [3]: 5
Behavioral effect [4]: 0
Turnover [5]: 104
Temperature (Rattus norvegicus [6]): -1.6

CCCN(CCC)[C@@H]1CCc2cccc(OC)c2C1
No. of rats [2]: 0
Behavioral effect (Rattus norvegicus [7]): 4
Turnover [8]: 66
Turnover (Rattus norvegicus [9]): 70
Temperature (Rattus norvegicus [6]): -1.5

CCCN(CCC)[C@@H]1CCc2cccc(C(=O)OC)c2C1
Behavioral effect (Rattus norvegicus [10]): 4
No. of rats [2]: 0
Turnover [11]: 90
Temperature (Rattus norvegicus [12]): -2.3
Behavioral effect (Rattus norvegicus [13]): 4
Turnover [5]: 63

CCCN(CCC)[C@@H]1CCc2cccc(OS(=O)(=O)C(F)(F)F)c2C1
No. of rats [2]: 4
Effect [14]: 4
Turnover [11]: 93
Behavioral effect (Rattus norvegicus [15]): 0
Temperature (Rattus norvegicus [12]): 0.5
Turnover [5]: 106
Temperature (Rattus norvegicus [16]): -4.18

CCCN(CCC)C1CCc2ccccc2C1 (racemic)
Turnover (Rattus norvegicus [1]): 46
No. of rats [2]: 4
Behavioral effect (Rattus norvegicus [15]): 4
Ki [17]: 37 nM
Behavioral effect [4]: 4
Temperature (Rattus norvegicus [6]): -2
Turnover (Rattus norvegicus [18]): 60

CCCN(CCC)[C@H]1CCc2c(F)ccc(O)c2C1
Effect (Rattus norvegicus [19]): 0
Effect (Rattus norvegicus [20]): 0
Temperature (Rattus norvegicus [21]): -0.02
Temperature (Rattus norvegicus [22]): -0.76

CCCN(CCC)[C@@H]1CCc2cccc(C)c2C1
No. of rats [2]: 0
Turnover [11]: 88
Behavioral effect [3]: 4
Accumulation [23]: 54
Turnover (Rattus norvegicus [24]): 69
Behavioral effect [4]: 0
Accumulation [25]: 86
Temperature (Rattus norvegicus [6]): -2.1

CCCN(CCC)[C@@H]1CCc2cccc(C(C)=O)c2C1
Behavioral effect (Rattus norvegicus [26]): 4
No. of rats [2]: 0
Turnover [11]: 106
Temperature (Rattus norvegicus [12]): -2.8
Behavioral effect (Rattus norvegicus [27]): 4
Turnover [5]: 68

CCCN(CCC)[C@@H]1CCc2cccc(C(=O)c3ccccc3)c2C1
No. of rats [2]: 0
Turnover [11]: 122
Temperature (Rattus norvegicus [12]): -3.3
Behavioral effect [28]: 4
Behavioral effect (Rattus norvegicus [29]): 4
Accumulation [23]: 56
Ki [17]: 4.6 nM
Accumulation [25]: 69
Turnover [5]: 74

C#Cc1cccc2c1C[C@H](N(CCC)CCC)CC2
No. of rats [2]: 0
Turnover [11]: 78
Behavioral effect [3]: 4
Turnover [8]: 73
Accumulation (Rattus norvegicus [30]): 50
Accumulation [23]: 43
Ki [17]: 22 nM
Behavioral effect [4]: 4
Accumulation [25]: 59
Temperature (Rattus norvegicus [6]): -1.6

CCCN(CCC)[C@@H]1CCc2ccccc2C1
Turnover (Rattus norvegicus [1]): 77
No. of rats [2]: 4
Behavioral effect (Rattus norvegicus [15]): 4
Turnover [8]: 51
Behavioral effect [4]: 4
Temperature (Rattus norvegicus [6]): -1.4

C#Cc1cccc2c1CC(N(CCC)CCC)CC2 (racemic)
Behavioral effect (Rattus norvegicus [31]): 1
Ki [17]: 4 nM

CCCN(CCC)C1CCc2cccc(C(=O)OC)c2C1 (racemic)
Behavioral effect [28]: 4
Accumulation (Rattus norvegicus [32]): 59
Ki [17]: 2.4 nM
Accumulation [25]: 81

CCCN(CCC)[C@H]1CCc2cccc(C(=O)OC)c2C1
Behavioral effect (Rattus norvegicus [10]): 4
No. of rats [2]: 0
Turnover [11]: 98
Temperature (Rattus norvegicus [12]): -2.5
Behavioral effect (Rattus norvegicus [13]): 4
Turnover [5]: 59

CCCN(CCC)[C@H]1CCc2cccc(C(C)=O)c2C1
Behavioral effect (Rattus norvegicus [26]): 4
No. of rats [2]: 0
Turnover [11]: 111
Temperature (Rattus norvegicus [12]): -2.1
Behavioral effect (Rattus norvegicus [27]): 4
Turnover [5]: 71

CCCN(CCC)[C@H]1CCc2cccc(O)c2C1
No. of rats [2]: 0
Behavioral effect (Rattus norvegicus [33]): 4
Turnover [11]: 106
Accumulation (Rattus norvegicus [34]): 94
Accumulation (Rattus norvegicus [35]): 94
Behavioral effect (Rattus norvegicus [31]): 5
Turnover [36]: 72
Temperature (Rattus norvegicus [6]): -2

CCCN(CCC)C1CCc2cccc(CO)c2C1 (racemic)
Behavioral effect (Rattus norvegicus [37]): 3
Ki [17]: 25 nM
